Measurements gathered from unrelated publications.
Each line is one published result; the experiments were not run side by side.
ALK L1196M: ALK tyrosine kinase receptor (ALK, Homo sapiens, UniProt Q9UM73, L1196M)
ALK: ALK tyrosine kinase receptor (ALK, Homo sapiens, UniProt Q9UM73)
ALK C1156Y: ALK tyrosine kinase receptor (ALK, Homo sapiens, UniProt Q9UM73, C1156Y)

With `O=C(NCCCN1CCOCC1)c1ccc(Nc2ncc(Cl)c(-c3ccc(Cl)s3)n2)cc1` the remaining binding was 90% (ALK L1196M; binding; competition with immobilised ligand; 1 µM).
With `C[C@@H]1CN(c2ccc3ncc(-c4ccc5[nH]nc(C6CC6)c5c4)n3n2)C[C@H](C)O1` the remaining binding was 80% (ALK; binding; competition with immobilised ligand; 0.5 µM).
For `O=C(NCC1CCOCC1)c1n[nH]cc1NC(=O)c1c(F)cccc1F`, the remaining binding was 100% (ALK L1196M; binding; competition with immobilised ligand; 1 µM).
`O=C(NCCCN1CCOCC1)c1ccc(Nc2nccc(-c3cc4ccccc4s3)n2)cc1` gave a remaining binding of 97% (ALK C1156Y; binding; competition with immobilised ligand; 1 µM).
The remaining binding of `CCCCN(CCCC)C(=O)CN1C[C@H](c2cc(OC)c3c(c2)OCO3)[C@@H](C(=O)O)[C@@H]1CC(C)(C)CCC` is reported as 100% (ALK C1156Y; cell-free assay; competition with immobilised ligand; 1 µM).
`C=CC(=O)N1CCC(C(=O)NCC(=O)N2CCN(c3nc(-c4cnc(N)nc4C(F)F)nc(N4CCOCC4)n3)CC2)CC1` gave a remaining binding of 91% (ALK C1156Y; binding; competition with immobilised ligand; 1 µM).
With `COc1ccnn2ncc(-c3ccnc(N(C)C)n3)c12` the remaining binding was 91% (ALK L1196M; binding; 1 µM).
`COc1cnc(Nc2cccc(S(N)(=O)=O)c2)nc1N1CCN(c2ccccc2)C(=O)C1` gave a remaining binding of 96% (ALK C1156Y; binding; competition with immobilised ligand; 1 µM).
With `COc1ncc2cc3ccccc3nc2c1C#N` the remaining binding was 96% (ALK C1156Y; cell-free assay; competition with immobilised ligand; 5 µM).
`N[C@@H]1CCN(c2nccc(-c3cnn4ncccc34)n2)C1` has a remaining binding of 97% (ALK; binding; 1 µM).
For `Cc1noc([C@H]2C[C@@H](c3ccc(C(F)(F)F)cc3)CN(C(=O)N3CCS(=O)(=O)C3)C2)n1`, the remaining binding was 100% (ALK; cell-free assay; competition with immobilised ligand; 1 µM).
With `CC1CCCN1c1nccc(-c2cnn3ncccc23)n1` (centres unmarked) the remaining binding was 85% (ALK L1196M; binding; 1 µM).
With `CCC(=O)N[C@@H]1CC[C@H](C(=O)N(C)c2ccc(-c3nc4ccccc4o3)cc2)C1` the remaining binding was 99% (ALK; cell-free assay; competition with immobilised ligand; 1 µM).
The remaining binding of `N#Cc1ccccc1CSc1nnc2c(n1)[nH]c1ccccc12` is reported as 72% (ALK; binding; competition with immobilised ligand; 10 µM).
For `F[C@@H]1CCN(c2nccc(-c3cnn4ncccc34)n2)C1`, the remaining binding was 100% (ALK; binding; 1 µM).
With `C[C@@H](c1ccc(-n2cnc3c(N)ncnc32)cc1)N1CCc2nn(C)c(Cc3ccccc3)c2C1=O` the remaining binding was 76% (ALK; binding; competition with immobilised ligand; 0.1 µM).
`O=C(c1ccc(Nc2nccc(-c3cc4ccccc4s3)n2)cc1)N1CCC(N2CCCC2)CC1` has a remaining binding of 77% (ALK C1156Y; binding; competition with immobilised ligand; 1 µM).
With `O=S(=O)(NC1CCC(c2cc(F)ccc2F)(S(=O)(=O)c2ccc(Cl)cc2)CC1)C(F)(F)F` (centres unmarked) the remaining binding was 94% (ALK L1196M; cell-free assay; competition with immobilised ligand; 1 µM).
With `O=C(Nc1c[nH]nc1C(=O)NC1CCNCC1)c1cc(F)cc(F)c1` the remaining binding was 91% (ALK; binding; competition with immobilised ligand; 1 µM).
`Cc1cnn2ncc(-c3ccnc(N(C)C)n3)c2c1` gave a remaining binding of 71% (ALK L1196M; binding; 1 µM).
The remaining binding of `Nc1c(C(=O)NCc2ccc(C(=O)NCCCC3CCCCC3)cc2)cnn1-c1ccccc1` is reported as 100% (ALK; cell-free assay; competition with immobilised ligand; 0.1 µM).
`CNC(=O)[C@@H]1CC[C@@H](n2c(-c3ccc4cnccc4c3)nc3ccc(C(=O)NCc4cccc(C(N)=O)c4)cc32)C1` gave a remaining binding of 100% (ALK C1156Y; binding; competition with immobilised ligand; 1 µM).
For `O=C(c1ccc(Nc2ncc(Cl)c(-c3ccc(Cl)s3)n2)cc1)N1CCC(N2CCCC2)CC1`, the remaining binding was 38% (ALK C1156Y; binding; competition with immobilised ligand; 1 µM).
`C[C@@H]1CCN(c2nccc(-c3cnn4ncccc34)n2)C1` gave a remaining binding of 100% (ALK L1196M; binding; 1 µM).
`O=C(c1ccc(Nc2ncc(Cl)c(-c3cc4ccccc4s3)n2)cc1)N1CCC(N2CCCC2)CC1` gave a remaining binding of 68% (ALK; binding; competition with immobilised ligand; 1 µM).
`Nc1ncc2c(n1)-c1c([nH]c3ccc(C#CC4CC4)cc13)CCCC2` has a remaining binding of 84% (ALK C1156Y; binding; competition with immobilised ligand; 1 µM).
`c1cncc(-c2cccc(Nc3nccc(NC4CCCCC4)n3)c2)c1` has a remaining binding of 37% (ALK C1156Y; binding; competition with immobilised ligand; 10 µM).
For `CCOC(=O)c1cc2cc(-c3cc(C(=O)NCc4ccc(C(=O)O)cc4)nn3C)ccc2[nH]1`, the remaining binding was 98% (ALK L1196M; cell-free assay; competition with immobilised ligand; 0.1 µM).
For `CN(C)c1nccc(-c2cnn3ncccc23)n1`, the remaining binding was 100% (ALK; binding; 1 µM).
The remaining binding of `CO[C@@H](C)c1c(Nc2ccc([C@H](N(C)C(=O)C3CCS(=O)(=O)CC3)C(F)(F)F)cc2)cnc2cc(Cl)nn12` is reported as 89% (ALK C1156Y; cell-free assay; competition with immobilised ligand; 1 µM).
`Cc1cnc(Nc2ccc(C(=O)N3CCC(N4CCCC4)CC3)cc2)nc1-c1cc2ccccc2s1` gave a remaining binding of 34% (ALK C1156Y; binding; competition with immobilised ligand; 1 µM).
With `CN1CCN(c2ccc(Nc3nccc(-c4cccc([N+](=O)[O-])c4)n3)cc2C(F)(F)F)CC1` the remaining binding was 76% (ALK L1196M; binding; 10 µM).
`CN(CCCC(F)(F)F)c1nccc(-c2cnn3ncccc23)n1` has a remaining binding of 97% (ALK; binding; 1 µM).
The remaining binding of `COc1cnc(Nc2cccc(S(N)(=O)=O)c2)nc1N1CCN(c2ccccc2)CC1` is reported as 100% (ALK C1156Y; binding; competition with immobilised ligand; 1 µM).
`COCCOc1nc(-c2ccc(Cl)nc2)nc2c1CN(C(=O)c1ncn3ccccc13)CC2` has a remaining binding of 100% (ALK L1196M; cell-free assay; competition with immobilised ligand; 0.1 µM).
